Experimental data: ChEMBL document CHEMBL2417469, “Synthesis of novel analogs of 2-pyrazoline obtained from [(7-chloroquinolin-4-yl)amino]chalcones and hydrazine as potential antitumor and antimalarial agents” (Eur J Med Chem, 2013)
Converted amounts (≈) assume the structure as drawn.

Tests used:
TK-10 = experiment: Cytotoxicity against human TK10 cells after 48 hrs by SRB assay; assay type: functional; conditions: TK-10, 48 h
Procedure, shortened: (§1)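 NCI 60-cell screen. Cells grew 24 h (37 °C, 5% CO2) before compound was added. Compounds were in DMSO and diluted in medium with gentamicin, then tested at five levels (100, 10, 1.0, 0.1, 0.01 µM) with 48 h continuous exposure. Adherent cells were fixed with TCA (10% final) and stained with 0.4% SRB, absorbance read at 515 nm. A time-zero plate was included. LC50 is the concentration giving 50% loss of protein relative to time zero.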

ACHN = experiment: Cytotoxicity against human ACHN cells after 48 hrs by SRB assay; assay type: functional
Procedure, shortened: (§2)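 NCI 60-cell-line screen. Cells preincubated 24 h at 37 °C, 5% CO2; time-zero plates TCA-fixed. Compounds dissolved in DMSO and tested at five concentrations (100, 10, 1.0, 0.1, 0.01 µM) for 48 h continuous exposure. Adherent cells fixed with cold TCA (10% final), then SRB stained; absorbance at 515 nm. GI50, TGI and LC50 calculated from growth relative to time-zero and untreated controls.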

[1] = Toxicity in RBC (unknown origin) assessed as hemolysis after 48 hrs at 20 to 80 ug/ml by spectrophotometry; assay type: cell-based, Erythrocyte; conditions: red blood cells (RBC); read-out: Activity
Procedure, shortened: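 Red blood cells at 5% hematocrit in RPMI 1640 exposed to 20, 40 and 80 µg/mL for 48 h at 37 °C; free hemoglobin read spectrophotometrically at 542 nm.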

SF-539 = experiment: Cytotoxicity against human SF539 cells after 48 hrs by SRB assay; assay type: functional; conditions: SF-539, 48 h; procedure, shortened: as §2
MOLT-4 = experiment: Cytotoxicity against human MOLT4 cells after 48 hrs by SRB assay; assay type: functional; conditions: MOLT-4, 48 h; procedure, shortened: as §2
SK-OV-3 = experiment: Cytotoxicity against human SKOV3 cells after 48 hrs by SRB assay; assay type: functional; conditions: SK-OV-3, 48 h; procedure, shortened: as §2
SW-620 = experiment: Cytotoxicity against human SW620 cells after 48 hrs by SRB assay; assay type: functional; conditions: SW-620, 48 h; procedure, shortened: as §1
U-251 = experiment: Cytotoxicity against human U251 cells after 48 hrs by SRB assay; assay type: functional; conditions: U-251, 48 h; procedure, shortened: as §1
Plasmodium falciparum [2] = experiment: Antimalarial activity against Plasmodium falciparum NF54 infected in human serum after 48 hrs by fluorometric method; assay type: functional, organism-based
Procedure, shortened: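 Asynchronous P. falciparum NF54 cultures at 1.5–2% parasitemia, 5% hematocrit in RPMI with 10% human serum; equal volumes of parasite suspension and compound dilutions (from 100 µg/mL stock) incubated 48 h, 37 °C, 90% N2/5% CO2/5% O2. DNA extracted with proteinase K lysis, stained with ethidium bromide; fluorescence-based viability vs compound-free control. IC50 by Probit; triplicate.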

CAKI-1 = experiment: Cytotoxicity against human Caki1 cells after 48 hrs by SRB assay; assay type: functional; conditions: CAKI-1, 48 h; procedure, shortened: as §2
OVCAR-5 = experiment: Cytotoxicity against human OVCAR5 cells after 48 hrs by SRB assay; assay type: functional; conditions: OVCAR-5, 48 h; procedure, shortened: as §2
Plasmodium falciparum [3] = experiment: Antimalarial activity against Plasmodium falciparum NF54 infected in human serum at 20 ug/ml after 48 hrs by fluorometric method; assay type: functional
Procedure, shortened: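 Asynchronous P. falciparum NF54 at 1.5–2% parasitemia, 5% hematocrit in RPMI with 10% human serum, exposed 48 h at 37 °C under 90% N2/5% CO2/5% O2 at the stated concentration; parasite DNA stained with ethidium bromide after proteinase K lysis; viability % = (Flu treated − medium)/(Flu untreated − medium) ×100; triplicate.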

HT-29 = experiment: Cytotoxicity against human HT-29 cells after 48 hrs by SRB assay; assay type: functional; conditions: HT-29, 48 h; procedure, shortened: as §2
OVCAR-8 = experiment: Cytotoxicity against human OVCAR8 cells after 48 hrs by SRB assay; assay type: functional; conditions: OVCAR-8, 48 h; procedure, shortened: as §2
A498 = experiment: Cytotoxicity against human A498 cells after 48 hrs by SRB assay; assay type: functional; conditions: A498, 48 h; procedure, shortened: as §2
T47D = experiment: Cytotoxicity against human T47D cells after 48 hrs by SRB assay; assay type: functional; procedure, shortened: as §1
NCI-H322M = experiment: Cytotoxicity against human NCI-H322M cells after 48 hrs by SRB assay; assay type: functional; procedure, shortened: as §2
SF-295 = experiment: Cytotoxicity against human SF295 cells after 48 hrs by SRB assay; assay type: functional; conditions: SF-295, 48 h; procedure, shortened: as §2
COLO 205 = experiment: Cytotoxicity against human COLO205 cells after 48 hrs by SRB assay; assay type: functional; conditions: COLO 205, 48 h; procedure, shortened: as §2
HCT-116 = experiment: Cytotoxicity against human HCT116 cells after 48 hrs by SRB assay; assay type: functional; conditions: HCT-116, 48 h; procedure, shortened: as §2
RXF 393 = experiment: Cytotoxicity against human RXF393 cells after 48 hrs by SRB assay; assay type: functional; conditions: RXF 393, 48 h; procedure, shortened: as §2
Malme-3M = experiment: Cytotoxicity against human MALME-3M cells after 48 hrs by SRB assay; assay type: functional; procedure, shortened: as §2
SR = experiment: Cytotoxicity against human SR cells after 48 hrs by SRB assay; assay type: functional; procedure, shortened: as §1
SK-MEL-28 = experiment: Cytotoxicity against human SK-MEL-28 cells after 48 hrs by SRB assay; assay type: functional; conditions: SK-MEL-28, 48 h; procedure, shortened: as §2
[4] = read-out: LC50 (the source's name)

## CC(=O)N1N=C(c2ccc(Nc3ccnc4cc(Cl)ccc34)cc2)CC1c1ccc(Cl)cc1 (centres undefined)
TK-10
  GI50: > 100 µM
  LC50 (concentration giving 50% cell loss vs time zero): > 100 µM
ACHN
  GI50: 3.96 µM
ACHN; [4]
  CC50: > 100 µM
[1]
  hemolysis at 48 h: 3.4%
SF-539
  GI50: > 100 µM
SF-539; [4]
  CC50: > 100 µM
MOLT-4
  GI50: 2.42 µM
  LC50: > 100 µM
SK-OV-3
  GI50: > 100 µM
  LC50 (concentration killing 50% of cells): > 100 µM
SW-620
  GI50: 100 µM
  LC50: > 100 µM
U-251
  GI50: > 100 µM
U-251; [4]
  CC50: > 100 µM
Plasmodium falciparum [2]
  IC50: 54.6 µg/mL (≈ 115 µM)
CAKI-1
  GI50: > 100 µM
  LC50: > 100 µM
OVCAR-5
  GI50: > 100 µM
  LC50: > 100 µM
Plasmodium falciparum [3]
  inhibition at 20 µg/mL: 32.9%
HT-29
  GI50: 5.4 µM
  LC50: > 100 µM
OVCAR-8
  GI50: > 100 µM
  LC50 (50% net cell kill): > 100 µM
A498
  GI50: > 100 µM
A498; [4]
  CC50: > 100 µM
T47D
  GI50: 1.57 µM
  LC50 (concentration giving 50% cell kill relative to time zero): > 100 µM
NCI-H322M
  GI50: > 100 µM
  LC50 (50% lethal concentration): > 100 µM
SF-295
  GI50: 3.58 µM
  LC50: > 100 µM
COLO 205
  GI50: 5.93 µM
  LC50: > 100 µM
HCT-116
  GI50: 38.8 µM
  LC50: > 100 µM
RXF 393
  GI50: 5.07 µM
  LC50 (concentration killing 50% of cells): > 100 µM
Malme-3M
  LC50: > 100 µM
SR
  GI50: 0.61 µM
  LC50: > 100 µM
SK-MEL-28
  GI50: 4.88 µM
SK-MEL-28; [4]
  CC50: > 100 µM
